Data from PubChem BioAssay AID651740 (Broad Institute, 2012).
Screen size: about 5,600 compounds; about 1,200 (21%) were called active. Not shown: some 3% with an inconclusive outcome. Not all results are given here. Unmarked numbers belong to inactive results.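 Rule for the calls: active = mean inhibition above about 95%, with at least 55% of replicates also reaching it (limit read from the data); inconclusive = meets just one of the two conditions; inactive = meets neither condition.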

Assay: Trypanosoma cruzi growth blockers in host fibroblasts – NIH3T3 host cells, beta-gal parasites, cherry-pick, set 2, confirmation (AID 651740);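 note: plate controls were neutral control median for no effect and positive control median for full effect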
Conditions: T. cruzi beta-gal in NIH3T3, GalScreen luminescence, 90 h; at 2.09 µM; active compounds read high
Summary of the method: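 assay system = beta-gal T. cruzi in mouse NIH/3T3 fibroblasts | amount = 5,000 fibroblasts/well | medium = 2% FBS DMEM with PSG | reagent = T. cruzi trypomastigotes, 5000 per well | compound dosing = single point, 100 nL in DMSO | incubation = ≥90 h infection with compound, 60 min read delay | technique = GalScreen lysis and luminescent beta-gal signal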

Row | Structure (SMILES) | inhibition
1 | C[C@H]1CCCCO[C@H](CN(C)Cc2ccccc2)[C@@H](C)CN([C@@H](C)CO)C(=O)c2cc(NC(=O)NC3CCCCC3)ccc2O1 | 43.1%
2 | O=C(C1CCC1)N1CCCCN2[C@H](CO)[C@H](c3ccc(-c4ccncc4)cc3)[C@@H]2C1 | 24.4%
3 | CN1C(=O)c2cc(NC(=O)Nc3ccccc3F)ccc2OC[C@H]2O[C@H](CC(=O)NCc3ccc(-c4ccccc4)cc3)CC[C@H]21 | 104% (active)
4 | OC[C@H]1[C@H](c2ccc(-c3cccc(F)c3)cc2)[C@@H]2CN(Cc3cncnc3)CCCCN12 | 60.7%
5 | COc1ccc(S(=O)(=O)N2CCCCN3[C@H](CO)[C@@H](c4ccc(C#CC(C)C)cc4)[C@H]3C2)cc1 | 79.7%
6 | Cc1cc(C(=O)Nc2cccc3c2O[C@@H](CN(C)Cc2ccc(C(=O)Nc4ccccc4N)cc2)[C@H](C)CN([C@@H](C)CO)C3=O)n(C)n1 | 63.4%
7 | COCC#Cc1ccc([C@@H]2[C@H](CO)N3CCCCN(C(=O)CN(C)C)C[C@@H]23)cc1 | 29.5%
8 | C[C@H]1CN([C@@H](C)CO)C(=O)c2cc(NC(=O)Nc3ccc4c(c3)OCO4)ccc2O[C@@H]1CN(C)Cc1ccc(Oc2ccccc2)cc1 | 66.6%
9 | O=C(Nc1cc(F)ccc1F)N1CCCCN2[C@H](CO)[C@@H](c3ccc(-c4cncnc4)cc3)[C@H]2C1 | 13.7%
10 | C[C@H]1CN([C@@H](C)CO)C(=O)Cc2cc(NC(=O)Cc3cn(C)c4ccccc34)ccc2O[C@@H]1CN(C)Cc1ccc(C(F)(F)F)cc1 | 43.7%
11 | COc1cccc(S(=O)(=O)N2C[C@@H](O)COC[C@@H]3O[C@H](CC(=O)Nc4ccccc4)CC[C@H]32)c1 | 1.83%
12 | C[C@@H]1CCCCO[C@@H](CN(C)Cc2ccccc2)[C@H](C)CN([C@H](C)CO)C(=O)c2cc(NC(=O)Nc3cccc4ccccc34)ccc2O1 | 110% (active)
13 | CO[C@H](CN(C)S(=O)(=O)c1ccc(Cl)cc1)[C@@H](C)CN(Cc1ccccc1Cl)[C@H](C)CO | 48.7%
14 | C[C@@H]1CN([C@H](C)CO)C(=O)c2cc(NS(=O)(=O)c3cccs3)ccc2O[C@@H](C)CCCCO[C@@H]1CN(C)S(=O)(=O)c1ccc(Cl)cc1 | 63.6%
15 | COc1ccc(-c2ccc3c(c2)[C@@H]2[C@@H](CCN2C(=O)Cc2ccccn2)[C@H](CO)N3C)cc1 | 84.9%
16 | N#C[C@@H]1[C@@H](c2ccc(C#Cc3cccc(F)c3)cc2)[C@@H](CO)N1C(=O)C1CCC1 | 62.2%
17 | O=S(=O)(c1ccccc1)N1CC[C@@H]2[C@@H](CO)Nc3ccc(-c4ccccc4F)cc3[C@@H]21 | 98.3% (active)
18 | CCC(=O)N1CCCCN2[C@H](C1)[C@@H](c1ccc(/C=C/c3ccccc3)cc1)[C@@H]2CO | 62.7%
19 | CC(C)(C)[S@@](=O)N1Cc2cc(C(=O)NCc3ccc4c(c3)OCO4)nc(-c3cccc(-c4ccccc4)c3)c2[C@H]1CCO | 91.6%
20 | CN1c2ccc(-c3ccccc3)cc2[C@@H]2[C@@H](CCN2C(=O)c2ccncc2)[C@@H]1CO | 64.5%

Row | Structure (SMILES) | inhibition
21 | C[C@@H]1CN([C@@H](C)CO)C(=O)Cc2cc(NC(=O)C3CCCCC3)ccc2O[C@@H]1CN(C)Cc1ccc(C(=O)Nc2ccccc2N)cc1 | 83.7%
22 | C[C@H](CO)N1C[C@H](C)[C@@H](CN(C)S(=O)(=O)c2ccc(F)cc2)Oc2cc(C3=CCCC3)ccc2S1(=O)=O | 78.5%
23 | CN1C(=O)c2cc(NC(=O)c3cnccn3)ccc2OC[C@@H]2O[C@@H](CC(=O)N[C@H]3CCN(Cc4ccccc4)C3)CC[C@H]21 | 32.2%
24 | O=C(C1CCCC1)N1CCCCN2[C@@H](CO)[C@H](c3ccc(-c4cccc(F)c4)cc3)[C@@H]2C1 | 78.2%
25 | COCC(=O)N(C)C[C@@H]1Oc2ncc(C#Cc3ccccc3OC)cc2C(=O)N([C@@H](C)CO)C[C@H]1C | 99.4% (active)
26 | C[C@@H]1CCCCO[C@H](CN(C)Cc2ccccc2)[C@H](C)CN([C@H](C)CO)C(=O)c2cc(NS(=O)(=O)c3ccc(Cl)cc3)ccc2O1 | 107% (active)
27 | Cc1ccc(S(=O)(=O)Nc2ccc3c(c2)C(=O)N([C@@H](C)CO)C[C@@H](C)[C@H](CN(C)C(=O)Nc2cccc4ccccc24)OCCCC[C@H](C)O3)cc1 | 66.1%
28 | COc1cccc(S(=O)(=O)N2CCCCN3[C@H](CO)[C@H](c4ccc(C#CC5CC5)cc4)[C@H]3C2)c1 | 102% (active)
29 | CCCC#Cc1ccc2c(c1)O[C@H](CN(C)C(=O)CC)[C@@H](C)CN([C@H](C)CO)S2(=O)=O | 38.5%
30 | O=C(c1ccncc1)N1CCCCN2[C@H](CO)[C@H](c3ccc(-c4ccccc4)cc3)[C@H]2C1 | 68.8%
31 | CCCNC(=O)N(C)C[C@@H]1Oc2ncc(C#Cc3ccccc3F)cc2C(=O)N([C@@H](C)CO)C[C@H]1C | 94.5%
32 | C[C@@H]1CN([C@H](C)CO)C(=O)c2cc(NS(=O)(=O)c3ccc(Cl)cc3)ccc2O[C@@H](C)CCCCO[C@H]1CN(C)Cc1ccccc1 | 94.6%
33 | C[C@H](CO)N1C[C@H](C)[C@@H](CN(C)Cc2ccc(C(=O)Nc3ccccc3N)cc2)Oc2c(NC(=O)c3ccc(-c4nccs4)cc3)cccc2C1=O | 60.5%
34 | C[C@@H]1CCCCO[C@H](CN(C)C(=O)Nc2cccc3ccccc23)[C@H](C)CN([C@H](C)CO)C(=O)c2cc(NS(=O)(=O)c3cccs3)ccc2O1 | 52.6%
35 | O=C(Nc1ccccc1)N1CCCCN2[C@H](CO)[C@@H](c3ccc(C#Cc4ccccn4)cc3)[C@H]2C1 | 39.3%
36 | CCCNC(=O)N1[C@@H]2c3cccc(=O)n3C[C@H]1[C@H](CO)[C@H]2C(=O)NCC(F)(F)F | 23.3%
37 | C[C@H](CO)N1C[C@H](C)[C@@H](CN(C)C(=O)C2CCCCC2)Oc2cc(-c3ccccc3)ccc2S1(=O)=O | 68.2%
38 | CCCC#Cc1ccc([C@H]2[C@H](CO)N3CCCCN(C(=O)c4ccc5c(c4)OCO5)C[C@@H]23)cc1 | 42.1%
39 | O=S(=O)(Cc1ccccc1)N1CCCCN2[C@@H](CO)[C@H](c3ccc(-c4cccnc4)cc3)[C@@H]2C1 | 62.1%
40 | C[C@H](CO)N1C[C@H](C)[C@@H](CN(C)Cc2ccc(-c3ccccc3)cc2)Oc2ccc(NC(=O)CCC(F)(F)F)cc2CC1=O | 89.8%

Row | Structure (SMILES) | inhibition
41 | COc1ccc(S(=O)(=O)N(C)C[C@H]2OCCCC[C@H](C)Oc3ccc(NS(=O)(=O)c4ccc(F)cc4)cc3C(=O)N([C@@H](C)CO)C[C@@H]2C)cc1 | 54%
42 | Cc1noc(C)c1S(=O)(=O)Nc1ccc2c(c1)C(=O)N([C@@H](C)CO)C[C@H](C)[C@@H](CN(C)C(=O)Nc1cccc3ccccc13)OCCCC[C@H](C)O2 | 42.4%
43 | COc1cccc(S(=O)(=O)N2CCCCN3[C@H](CO)[C@H](c4ccc(-c5ccncc5)cc4)[C@H]3C2)c1 | 100% (active)
44 | C[C@@H]1CN([C@@H](C)CO)C(=O)c2cc(NC(=O)Cc3ccccc3)ccc2O[C@@H]1CN(C)Cc1ccc(Oc2ccccc2)cc1 | 94.9%
45 | C[C@@H]1CN([C@@H](C)CO)C(=O)CCCn2cc(nn2)CO[C@@H]1CN(C)S(=O)(=O)c1ccccc1F | 34.3%
46 | COc1ccc(NC(=O)N(C)C[C@H]2OCCCC[C@H](C)Oc3ccc(NC(=O)Nc4ccc(C(F)(F)F)cc4)cc3C(=O)N([C@@H](C)CO)C[C@@H]2C)cc1 | 113% (active)
47 | O=S(=O)(Cc1ccccc1)N1CCCCN2[C@@H](CO)[C@@H](c3ccc(-c4ccc(F)cc4)cc3)[C@@H]2C1 | 104% (active)
48 | C[C@H](CO)N1C[C@H](C)[C@H](CN(C)Cc2ccc(C(F)(F)F)cc2)Oc2ccc(NS(=O)(=O)c3ccc(Cl)cc3)cc2C1=O | 74%
49 | COc1ccc(NC(=O)N2CC[C@@H]3[C@@H](CO)N(C)c4ccc(-c5cccc(F)c5)cc4[C@@H]32)cc1 | 106% (active)
50 | C[C@@H]1CN([C@H](C)CO)S(=O)(=O)c2ccc(C#CC3CCCC3)cc2O[C@@H]1CN(C)Cc1cccnc1 | 60.2%
51 | C[C@H]1CN([C@@H](C)CO)S(=O)(=O)c2ccc(C3=CCCCC3)cc2O[C@@H]1CN(C)Cc1ccccc1 | 109% (active)
52 | CC(C)NC(=O)Nc1ccc2c(c1)C(=O)N([C@H](C)CO)C[C@H](C)[C@H](CN(C)C(=O)Nc1ccc(C(F)(F)F)cc1)OCCCC[C@@H](C)O2 | 94%
53 | C[C@@H]1CN([C@@H](C)CO)C(=O)c2cc(NC(=O)Nc3cccc4ccccc34)ccc2O[C@H]1CN(C)Cc1ccc(Cl)c(Cl)c1 | 102% (active)
54 | C[C@@H]1CCCCO[C@H](CN(C)C(=O)CCC(F)(F)F)[C@H](C)CN([C@H](C)CO)C(=O)c2cc(NS(C)(=O)=O)ccc2O1 | 7.29%
55 | C[C@@H]1CCCCO[C@@H](CN(C)Cc2ccc3c(c2)OCO3)[C@@H](C)CN([C@@H](C)CO)C(=O)c2cc(NC(=O)Nc3ccccc3)ccc2O1 | 84.4%
56 | C[C@@H]1CN([C@@H](C)CO)S(=O)(=O)c2ccc(C#Cc3ccc(F)cc3)cc2O[C@H]1CN(C)S(C)(=O)=O | 27.8%
57 | C[C@@H]1CCCCO[C@H](CN(C)S(=O)(=O)c2ccc(Cl)cc2)[C@H](C)CN([C@@H](C)CO)C(=O)c2cc(NS(=O)(=O)c3cccs3)ccc2O1 | 79.2%
58 | O=C(NCC1CCCCC1)[C@H]1[C@H](CO)[C@H]2Cn3c(cccc3=O)[C@H]2N1C(=O)CC1CC1 | 30.6%
